In ChEMBL document CHEMBL4020833, “A Systematic Exploration of Macrocyclization in Apelin-13: Impact on Binding, Signaling, Stability, and Cardiovascular Effects” (J Med Chem, 2018):
Starred links: 1 amine or outer side, 2 acyl side, 3 side chain; linkers in the order of their positions; H or OH if unused. Positions of bridges follow the written chain, without caps; N, C: chain ends. Non-standard residues stand in square brackets, D forms with d. Residues, ends and D or L forms follow the SMILES beside them. *: point of attachment. X1 = O=C([C@H](CCN(CC=[*:3])S(=O)(=O)c1ccccc1[N+](=O)[O-])N[*:1])[*:2]; X6 = N=C(N)NCCC[C@H](NC(=O)[C@@H]1CCC(=O)N1)C(=O)[C@@H]1CCCN1*; X3 = C=CCN([C@@H](CCCNC(=N)N)C(=O)[*:2])[*:1]; X4 = O=C([C@H](CO)N(CC=[*:3])[*:1])[*:2]; X5 = O=C([C@H](CCNCC=[*:3])N[*:1])[*:2]; AllylGly = C=CC[C@H](N)C(=O)O; pGlu = O=C1CC[C@@H](C(=O)O)N1; Nle = CCCC[C@H](N)C(=O)O; CO = O=C([*:1])[*:2]

Columns and labels:
Apelin receptor [1] = target: T1, Apelin receptor (Homo sapiens, UniProt P35414); assay: Displacement of [125I]-[Nle75, Tyr77] Pyr1-apelin-13 from YFP-tagged human APJ receptor expressed in HEK293 cell membranes after 1 hr by gamma-counting method
T1 sequence (P35414 whole entry): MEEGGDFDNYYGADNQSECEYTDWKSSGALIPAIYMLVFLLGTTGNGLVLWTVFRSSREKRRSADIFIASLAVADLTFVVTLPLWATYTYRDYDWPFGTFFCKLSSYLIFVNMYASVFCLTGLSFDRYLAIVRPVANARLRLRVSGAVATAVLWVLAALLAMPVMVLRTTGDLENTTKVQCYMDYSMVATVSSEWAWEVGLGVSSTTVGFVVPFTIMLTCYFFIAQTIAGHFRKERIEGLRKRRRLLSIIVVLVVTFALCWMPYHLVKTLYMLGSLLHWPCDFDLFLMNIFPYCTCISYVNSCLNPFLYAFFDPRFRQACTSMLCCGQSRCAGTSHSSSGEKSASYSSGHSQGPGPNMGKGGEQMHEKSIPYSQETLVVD

Apelin receptor [2] = target: T1, Apelin receptor; assay: Activity at human APJ receptor expressed in HEK293 cells assessed as dissociation of Galphai1 from Gbetagamma subunit after 5 mins by BRET assay; format: cell-based
Apelin receptor [3] = target: T1, Apelin receptor; assay: Activity at GFP10-tagged human APJ receptor expressed in HEK293 cells assessed as induction of RlucII-tagged beta-arrestin-2 recruitment after 30 mins by BRET assay; format: cell-based
[4] = Half life in rat plasma at 1 mM by UPLC-MS analysis; format: ADME, cell-free
How it was run: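 Male rat plasma incubated with peptide at 37 °C for 2, 4, 7, 24 h (or 10, 20, 60, 120 min for short-lived peptides); quenched with acetonitrile-ethanol (1:1) plus nicotinamide internal standard, then UPLC-MS. Percent remaining fitted to exponential decay for half-life; means ± SEM of three independent experiments. 1 mM is the stock solution.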

| Ki (Apelin receptor [1]) | EC50 (Apelin receptor [2]) | EC50 (Apelin receptor [3]) | SMILES | further results |
| --- | --- | --- | --- | --- |
| 2.9 nM | 5.7 nM | 232 nM | C=CC[C@H](NC(=O)[C@H](CC(C)C)NC(=O)[C@H](CCCNC(=N)N)NC(=O)[C@@H]1CCCN1C(=O)[C@H](CCCNC(=N)N)N(CC=C)C(=O)[C@@H]1CCC(=O)N1)C(=O)N[C@@H](Cc1cnc[nH]1)C(=O)N[C@@H](CCCCN)C(=O)NCC(=O)N1CCC[C@H]1C(=O)N[C@@H](CCCC)C(=O)N1CCC[C@H]1C(=O)N[C@@H](Cc1ccccc1)C(=O)O | – |
| 6070 nM | – | – | CCCC[C@H](NC(=O)[C@@H]1CCCN1C(=O)CNC(=O)[C@@H]1C/C=C\C[C@H](NC(=O)[C@@H]2CCCN2C(=O)[C@H](CCCNC(=N)N)NC(=O)[C@@H]2CCC(=O)N2)C(=O)N[C@@H](CC(C)C)C(=O)N[C@@H](CO)C(=O)N[C@@H](Cc2cnc[nH]2)C(=O)N1)C(=O)N1CCC[C@H]1C(=O)N[C@@H](Cc1ccccc1)C(=O)O ([pGlu]RP[AllylGly]LSH[AllylGly]GP[Nle]PF-OH; staple (Z) 4-8) | – |
| – | – | – | CCCC[C@@H]1NC(=O)[C@@H]2CCCN2C(=O)[C@@H](NC(=O)[C@H](CCCCN)NC(=O)[C@H](Cc2cnc[nH]2)NC(=O)[C@H](CO)NC(=O)[C@H](CC(C)C)NC(=O)[C@H](CCCNC(=N)N)NC(=O)[C@@H]2CCCN2C(=O)[C@H](CCCNC(=N)N)NC(=O)[C@@H]2CCC(=O)N2)CCN(S(=O)(=O)c2ccccc2[N+](=O)[O-])C/C=C\C[C@H](C(=O)O)NC(=O)[C@@H]2CCCN2C1=O | Ki (Apelin receptor [1]; hek293): 0.1 nM; EC50 (Apelin receptor [2]; hek293): 1.7 nM; EC50 (Apelin receptor [3]; hek293): 63 nM |
| 194 nM | – | – | C=CC[C@H](NC(=O)CNC(=O)[C@H](CCCCN)NC(=O)[C@H](Cc1cnc[nH]1)NC(=O)[C@H](CC=C)NC(=O)[C@H](CC(C)C)NC(=O)[C@H](CCCNC(=N)N)NC(=O)[C@@H]1CCCN1C(=O)[C@H](CCCNC(=N)N)NC(=O)[C@@H]1CCC(=O)N1)C(=O)N[C@@H](CCCC)C(=O)N1CCC[C@H]1C(=O)N[C@@H](Cc1ccccc1)C(=O)O ([pGlu]RPRL[AllylGly]HKG[AllylGly][Nle]PF-OH) | – |
| 41 nM | – | – | CCCC[C@H](NC(=O)[C@@H]1CCCN1C(=O)[C@@H]1C/C=C\C[C@H](NC(=O)[C@H](CCCNC(=N)N)NC(=O)[C@@H]2CCCN2C(=O)[C@H](CCCNC(=N)N)NC(=O)[C@@H]2CCC(=O)N2)C(=O)N[C@@H](CO)C(=O)N[C@@H](Cc2cnc[nH]2)C(=O)N[C@@H](CCCCN)C(=O)N1)C(=O)N1CCC[C@H]1C(=O)N[C@@H](Cc1ccccc1)C(=O)O ([pGlu]RPR[AllylGly]SHK[AllylGly]P[Nle]PF-OH; staple (Z) 5-9) | – |
| 188 nM | – | – | CCCC[C@H](NC(=O)[C@@H]1C/C=C\CN(C(=O)[C@H](CC(C)C)NC(=O)[C@H](CCCNC(=N)N)NC(=O)[C@@H]2CCCN2C(=O)[C@H](CCCNC(=N)N)NC(=O)[C@@H]2CCC(=O)N2)[C@@H](CO)C(=O)N[C@@H](Cc2cnc[nH]2)C(=O)N[C@@H](CCCCN)C(=O)NCC(=O)N1)C(=O)N1CCC[C@H]1C(=O)N[C@@H](Cc1ccccc1)C(=O)O ([pGlu]RPRL[X4]HKG[AllylGly][Nle]PF-OH; staple (Z) 6-10) | half-life at 1000 µM [4]: > 24 h |
| 445 nM | – | – | C=CC[C@H](NC(=O)[C@H](Cc1ccccc1)NC(=O)[C@@H]1CCCN1C(=O)[C@H](CCCC)NC(=O)[C@H](CC=C)NC(=O)CNC(=O)[C@H](CCCCN)NC(=O)[C@H](Cc1cnc[nH]1)NC(=O)[C@H](CO)NC(=O)[C@H](CC(C)C)NC(=O)[C@H](CCCNC(=N)N)NC(=O)[C@@H]1CCCN1C(=O)[C@H](CCCNC(=N)N)NC(=O)[C@@H]1CCC(=O)N1)C(=O)O ([pGlu]RPRLSHKG[AllylGly][Nle]PF[AllylGly]-OH) | – |
| > 10000 nM | – | – | CCCC[C@@H]1NC(=O)[C@@H]2CCCN2C(=O)[C@@H](N)CCNC/C=C\C[C@@H](C(=O)O)NC(=O)[C@@H]2CCCN2C1=O (H-[X5]P[Nle]P[AllylGly]-OH; staple (Z) 1-5) | – |
| 917 nM | – | – | CCCC[C@@H]1NC(=O)[C@@H]2CCCN2C(=O)[C@@H](NC(=O)[C@H](CCCCN)NC(=O)[C@H](Cc2cnc[nH]2)NC(=O)[C@H](CO)NC(=O)[C@H](CC(C)C)NC(=O)[C@H](CCCNC(=N)N)NC(=O)[C@@H]2CCCN2C(=O)[C@H](CCCNC(=N)N)NC(=O)[C@@H]2CCC(=O)N2)CCNC/C=C\C[C@@H](C(=O)O)NC(=O)[C@@H]2CCCN2C1=O | – |
| – | – | – | CCCC[C@@H]1NC(=O)[C@@H]2CCCN2C(=O)[C@@H](NC(=O)[C@H](CCCCN)NC(=O)[C@H](Cc2cnc[nH]2)NC(=O)[C@H](CO)NC(=O)[C@H](CC(C)C)NC(=O)[C@H](CCCNC(=N)N)NC(=O)[C@@H]2CCCN2C(=O)[C@H](CCCNC(=N)N)NC(=O)[C@@H]2CCC(=O)N2)CCNC/C=C\C[C@H](C(=O)O)NC(=O)[C@@H]2CCCN2C1=O | Ki (Apelin receptor [1]; hek293): 206 nM |
| 2.5 nM | 0.4 nM | 35 nM | C=CC[C@H](NC(=O)[C@H](CCCNC(=N)N)NC(=O)[C@@H]1CCCN1C(=O)[C@H](CCCNC(=N)N)NC(=O)[C@@H](N)CC=C)C(=O)N[C@@H](CO)C(=O)N[C@@H](Cc1cnc[nH]1)C(=O)N[C@@H](CCCCN)C(=O)NCC(=O)N1CCC[C@H]1C(=O)N[C@@H](CCCC)C(=O)N1CCC[C@H]1C(=O)N[C@@H](Cc1ccccc1)C(=O)O | – |
| 0.3 nM | 1 nM | 42 nM | C=CC[C@H](NC(=O)[C@H](CO)NC(=O)[C@H](CC(C)C)NC(=O)[C@H](CCCNC(=N)N)NC(=O)[C@@H]1CCCN1C(=O)[C@H](CCCNC(=N)N)NC(=O)[C@@H]1CCC(=O)N1)C(=O)N[C@@H](CCCCN)C(=O)NCC(=O)N1CCC[C@H]1C(=O)N[C@@H](CC=C)C(=O)N1CCC[C@H]1C(=O)N[C@@H](Cc1ccccc1)C(=O)O ([pGlu]RPRLS[AllylGly]KGP[AllylGly]PF-OH) | – |
| 3.9 nM | – | – | C=CC[C@H](NC(=O)[C@H](CCCNC(=N)N)NC(=O)[C@@H]1CCCN1C(=O)[C@H](CCCNC(=N)N)NC(=O)[C@@H]1CCC(=O)N1)C(=O)N[C@@H](CO)C(=O)N[C@@H](Cc1cnc[nH]1)C(=O)N[C@@H](CCCCN)C(=O)N[C@@H](CC=C)C(=O)N1CCC[C@H]1C(=O)N[C@@H](CCCC)C(=O)N1CCC[C@H]1C(=O)N[C@@H](Cc1ccccc1)C(=O)O ([pGlu]RPR[AllylGly]SHK[AllylGly]P[Nle]PF-OH) | – |
| > 10000 nM | – | – | CCCC[C@@H]1NC(=O)[C@@H]2CCCN2C(=O)[C@@H](N)CCN(S(=O)(=O)c2ccccc2[N+](=O)[O-])C/C=C\C[C@@H](C(=O)O)NC(=O)[C@@H]2CCCN2C1=O (H-[X1]P[Nle]P[AllylGly]-OH; staple (Z) 1-5) | – |
| 2.7 nM | 2.1 nM | 91 nM | C=CC[C@H](NC(=O)[C@H](Cc1cnc[nH]1)NC(=O)[C@H](CO)NC(=O)[C@H](CC(C)C)NC(=O)[C@H](CCCNC(=N)N)N(CC=C)C(=O)[C@@H]1CCCN1C(=O)[C@H](CCCNC(=N)N)NC(=O)[C@@H]1CCC(=O)N1)C(=O)NCC(=O)N1CCC[C@H]1C(=O)N[C@@H](CCCC)C(=O)N1CCC[C@H]1C(=O)N[C@@H](Cc1ccccc1)C(=O)O ([pGlu]RP[X3]LSH[AllylGly]GP[Nle]PF-OH) | – |
| 523 nM | – | – | C=CC[C@H](NC(=O)[C@H](CC(C)C)NC(=O)[C@H](CCCNC(=N)N)NC(=O)[C@@H]1CCCN1C(=O)[C@H](CC=C)NC(=O)[C@@H]1CCC(=O)N1)C(=O)N[C@@H](Cc1cnc[nH]1)C(=O)N[C@@H](CCCCN)C(=O)NCC(=O)N1CCC[C@H]1C(=O)N[C@@H](CCCC)C(=O)N1CCC[C@H]1C(=O)N[C@@H](Cc1ccccc1)C(=O)O | – |
| 310 nM | – | – | CCCC[C@@H]1NC(=O)[C@@H](NC(=O)CNC(=O)[C@H](CCCCN)NC(=O)[C@H](Cc2cnc[nH]2)NC(=O)[C@H](CO)NC(=O)[C@H](CC(C)C)NC(=O)[C@H](CCCNC(=N)N)NC(=O)N2CCC[C@H]2C(=O)[C@H](CCCNC(=N)N)NC(=O)[C@@H]2CCC(=O)N2)C/C=C\C[C@@H](C(=O)O)NC(=O)[C@H](Cc2ccccc2)NC(=O)[C@@H]2CCCN2C1=O ({X6-CO}-RLSHKG[AllylGly][Nle]PF[AllylGly]-OH; staple (Z) 7-11) | – |
| 2.3 nM | 0.8 nM | 58 nM | C=CC[C@H](NC(=O)[C@H](Cc1cnc[nH]1)NC(=O)[C@H](CO)NC(=O)[C@H](CC(C)C)NC(=O)[C@H](CCCNC(=N)N)NC(=O)[C@@H]1CCCN1C(=O)[C@H](CCCNC(=N)N)NC(=O)[C@@H]1CCC(=O)N1)C(=O)NCC(=O)N1CCC[C@H]1C(=O)N[C@@H](CCCC)C(=O)N[C@@H](CC=C)C(=O)N[C@@H](Cc1ccccc1)C(=O)O ([pGlu]RPRLSH[AllylGly]GP[Nle][AllylGly]F-OH) | – |
| 1.9 nM | 9.2 nM | 274 nM | C=CC[C@H](NC(=O)[C@H](CO)NC(=O)[C@H](CC(C)C)NC(=O)[C@H](CCCNC(=N)N)NC(=O)[C@H](CC=C)NC(=O)[C@H](CCCNC(=N)N)NC(=O)[C@@H]1CCC(=O)N1)C(=O)N[C@@H](CCCCN)C(=O)NCC(=O)N1CCC[C@H]1C(=O)N[C@@H](CCCC)C(=O)N1CCC[C@H]1C(=O)N[C@@H](Cc1ccccc1)C(=O)O | – |
| 489 nM | – | – | C=CC[C@H](NC(=O)[C@H](Cc1cnc[nH]1)NC(=O)[C@H](CO)NC(=O)[C@H](CC(C)C)NC(=O)[C@H](CC=C)NC(=O)[C@@H]1CCCN1C(=O)[C@H](CCCNC(=N)N)NC(=O)[C@@H]1CCC(=O)N1)C(=O)NCC(=O)N1CCC[C@H]1C(=O)N[C@@H](CCCC)C(=O)N1CCC[C@H]1C(=O)N[C@@H](Cc1ccccc1)C(=O)O ([pGlu]RP[AllylGly]LSH[AllylGly]GP[Nle]PF-OH) | – |
